Source: paper PMC3646568 (Protein and peptide letters, 2012)
Where two headings read alike, the source gives them in different places.

Key:
[1] = tested on: VEGF or basic fibroblast growth factor (bFGF); conditions: cited from earlier work
VEGFR-2-Fc = conditions: cited from earlier work
VEGFR-3 (Homo sapiens) = VEGFR-3 (Homo sapiens) (UniProt P35916); conditions: cited from earlier work
[2] = tested on: Primary human lung lymphatic endothelial cells (h-LECs); assay: Scratch wound cell migration assay, h-LECs; format: cell-based; conditions: 100 ng/mL VEGF-C stimulation, 24 h
Procedure, shortened: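 Confluent h-LECs held serum-free for 24 h, rinsed with DMEM, and scratched with a pipette tip. Washed with PBS, then kept 24 h in experimental medium with 100 ng/mL VEGF-C ± test peptide. Fixed in 4% paraformaldehyde; cells migrating past the scratch counted in ≥3 fields per well, three wells per condition.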

[3] = target: VEGFR3-AP (a VEGFR-3 fusion protein); conditions: fully processed VEGF-C binding to VEGFR3-AP; cited from earlier work
[4] = target: T1, recombinant mouse VEGFR-3-Fc (mouse, UniProt P35917 25-775); assay: SPR
T1 sequence (looked up): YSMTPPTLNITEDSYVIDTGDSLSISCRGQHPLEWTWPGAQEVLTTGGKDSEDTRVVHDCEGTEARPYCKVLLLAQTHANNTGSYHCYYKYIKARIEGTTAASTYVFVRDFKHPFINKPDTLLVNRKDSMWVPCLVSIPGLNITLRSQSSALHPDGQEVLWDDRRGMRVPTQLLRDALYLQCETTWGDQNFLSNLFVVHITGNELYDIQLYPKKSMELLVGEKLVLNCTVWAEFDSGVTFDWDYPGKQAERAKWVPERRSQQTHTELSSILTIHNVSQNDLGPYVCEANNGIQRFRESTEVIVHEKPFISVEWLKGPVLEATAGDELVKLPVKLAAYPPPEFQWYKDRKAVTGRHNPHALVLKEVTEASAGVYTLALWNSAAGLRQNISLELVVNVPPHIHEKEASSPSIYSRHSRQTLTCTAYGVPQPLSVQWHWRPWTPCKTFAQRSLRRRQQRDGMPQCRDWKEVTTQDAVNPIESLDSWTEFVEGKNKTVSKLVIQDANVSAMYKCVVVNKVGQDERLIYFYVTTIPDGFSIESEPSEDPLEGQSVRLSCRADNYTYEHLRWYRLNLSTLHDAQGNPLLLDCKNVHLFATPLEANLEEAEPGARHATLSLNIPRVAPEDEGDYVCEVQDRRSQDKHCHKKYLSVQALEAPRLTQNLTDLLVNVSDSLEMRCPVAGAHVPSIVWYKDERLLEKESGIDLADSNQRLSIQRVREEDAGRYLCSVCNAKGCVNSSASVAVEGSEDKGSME

recombinant VEGFR-3-Fc = format: binding, mouse; conditions: pull-down
Procedure, shortened: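 GST-fused endostatin-containing fragments were incubated with recombinant VEGFR-3-Fc and a range of VEGF-C concentrations. Receptor–ligand complexes were recovered by pull-down and probed by western blot with anti-VEGFR-3 antibody.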

endostatin
Binding to VEGF or bFGF [1]: does not bind to VEGF or basic fibroblast growth factor (bFGF)
Block of interaction of VEGF-A and VEGFR-2-Fc (VEGFR-2-Fc; 10-min preincubation of endostatin with VEGFR-2-Fc): blocks the interaction of VEGF-A and VEGFR-2-Fc in a dose-dependent manner
Dissociation rate of VEGFR-2-Fc from VEGF and its receptor complex (VEGFR-2-Fc; endostatin 10 μg/mL): does not affect the dissociation rate

VEGF-C (from UniProt P49767)
Kd (VEGFR-3 (Homo sapiens)): 1 nM

B1: VEGF-C: vascular endothelial growth factor C, recombinant; literature KD for fully processed VEGF-C (protein)
chain: FESGLDLSDAEPDAGEATAYASKDLEEQLRSVSSVDELMTVLYPEYWKMYKCQLRKGGWQHNREQANLNSRTEETIKFAAAHYNTEILKSIDNEWRKTQCMPREVCIDVGKEFGVATNTFFKPPCVSVYRCGGCCNSEGLQCMNTSTSYLSKTLFEITVPLSQGPKPVTISFANHTSCRCMSKLDVYRQVHSIIRR
Repopulation of the scratch surface [2]: approximately 50%
Kd [3]: 1 nM

LEQKAASCHNSYIVLCIENSFMTSFSK [murine endostatin peptide (mEP)]
koff [4]: 0.672 s⁻¹
kon [4]: 1.41e+07 M⁻¹ s⁻¹

B2: GST-endostatin-containing fragments: GST-endostatin-containing fragments (protein)
chain: HTHQDFQPVLHLVALNTPLSGGMRGIRGADFQCFQQARAVGLSGTFRAFLSSRLQDLYSIVRRADRGSVPIVNLKDEVLSPSWDSLFSGSQGQLQPGARIFSFDGRDVLRHPAWPQKSVWHGSDPSGRRLMESYCETWRTETTGATGQASSLLSGRLLEQKAASCHNSYIVLCIENSFMTSFSK
modifications: left off: GST, end not stated, kept
Binding of GST-endostatin-containing fragment to VEGFR-3-Fc (recombinant VEGFR-3-Fc; western blot with anti-VEGFR-3 antibody, absence of VEGF-C and low concentration of VEGF-C (lanes 1 and 2)): able to bind VEGFR-3-Fc
Binding of GST-endostatin-containing fragment to VEGFR-3-Fc (recombinant VEGFR-3-Fc; western blot, VEGF-C at a higher concentration (lane 3)): diminished
